Source: ChEMBL document CHEMBL3779798, “Novel seleno- and thio-urea derivatives with potent in vitro activities against several cancer cell lines” (Eur J Med Chem, 2016)

Tests used:
Type in all cases: functional, cell-based
RKO [1] = assay: Anticancer activity against human RKO cells assessed as inhibition of cell growth after 48 hrs by MTT assay
How it was run: (§1)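 MTT assay at 3,000 cells/well. Cells treated with DMSO or seven concentrations from 0.5 to 50 µM for 24, 48 or 72 h. MTT added 3 h before the end point; formazan dissolved in DMSO and read at 570 and 630 nm. IC50 is the concentration giving 50% growth inhibition. Media: PANC-1, BxPC3 and 1205Lu in DMEM; DU145 and A549 in RPMI 1640; HT29, HCT116 and RKO in McCoy's 5A, all with 10% FBS and pen/strep, at 37 °C and 5% CO2.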

[2] = Anticancer activity against human HCT116 cells assessed as inhibition of cell growth after 24 hrs by MTT assay; details: HCT-116, 24 h; how it was run: as §1
[3] = Anticancer activity against human HCT116 cells assessed as inhibition of cell growth after 48 hrs by MTT assay; details: HCT-116, 48 h; how it was run: as §1
[4] = Anticancer activity against human HCT116 cells assessed as inhibition of cell growth after 72 hrs by MTT assay; details: HCT-116, 72 h; how it was run: as §1
RKO [5] = assay: Anticancer activity against human RKO cells assessed as inhibition of cell growth after 24 hrs by MTT assay; how it was run: as §1
HT-29 [6] = assay: Anticancer activity against human HT-29 cells assessed as inhibition of cell growth after 24 hrs by MTT assay; details: HT-29, 24 h; how it was run: as §1
HT-29 [7] = assay: Anticancer activity against human HT-29 cells assessed as inhibition of cell growth after 48 hrs by MTT assay; details: HT-29, 48 h; how it was run: as §1
HT-29 [8] = assay: Anticancer activity against human HT-29 cells assessed as inhibition of cell growth after 72 hrs by MTT assay; details: HT-29, 72 h; how it was run: as §1
RKO [9] = assay: Anticancer activity against human RKO cells assessed as inhibition of cell growth after 72 hrs by MTT assay; how it was run: as §1
[10] = Anticancer activity against human 1205 Lu cells assessed as inhibition of cell growth after 24 hrs by MTT assay; how it was run: as §1
[11] = Anticancer activity against human 1205 Lu cells assessed as inhibition of cell growth after 48 hrs by MTT assay; how it was run: as §1
[12] = Anticancer activity against human 1205 Lu cells assessed as inhibition of cell growth after 72 hrs by MTT assay; how it was run: as §1
A549 [13] = assay: Anticancer activity against human A549 cells assessed as inhibition of cell growth after 24 hrs by MTT assay; details: A549, 24 h; how it was run: as §1
A549 [14] = assay: Anticancer activity against human A549 cells assessed as inhibition of cell growth after 48 hrs by MTT assay; details: A549, 48 h; how it was run: as §1
A549 [15] = assay: Anticancer activity against human A549 cells assessed as inhibition of cell growth after 72 hrs by MTT assay; details: A549, 72 h; how it was run: as §1
[16] = Anticancer activity against human DU145 cells assessed as inhibition of cell growth after 24 hrs by MTT assay; details: DU-145, 24 h; how it was run: as §1
[17] = Anticancer activity against human DU145 cells assessed as inhibition of cell growth after 48 hrs by MTT assay; details: DU-145, 48 h; how it was run: as §1
[18] = Anticancer activity against human DU145 cells assessed as inhibition of cell growth after 72 hrs by MTT assay; details: DU-145, 72 h; how it was run: as §1
[19] = Anticancer activity against human PANC1 cells assessed as inhibition of cell growth after 24 hrs by MTT assay; details: PANC-1, 24 h; how it was run: as §1
[20] = Anticancer activity against human PANC1 cells assessed as inhibition of cell growth after 48 hrs by MTT assay; details: PANC-1, 48 h; how it was run: as §1
[21] = Anticancer activity against human PANC1 cells assessed as inhibition of cell growth after 72 hrs by MTT assay; details: PANC-1, 72 h; how it was run: as §1
[22] = Anticancer activity against human BxPC3 cells assessed as inhibition of cell growth after 24 hrs by MTT assay; details: BXPC-3, 24 h; how it was run: as §1
[23] = Anticancer activity against human BxPC3 cells assessed as inhibition of cell growth after 48 hrs by MTT assay; details: BXPC-3, 48 h; how it was run: as §1
[24] = Anticancer activity against human BxPC3 cells assessed as inhibition of cell growth after 72 hrs by MTT assay; details: BXPC-3, 72 h; how it was run: as §1

SMILES	IC50 (RKO [1]) [µM]	IC50 [2] [µM]	IC50 [3] [µM]	IC50 [4] [µM]	IC50 (RKO [5]) [µM]	IC50 [10] [µM]	IC50 [11] [µM]	IC50 [12] [µM]	IC50 (A549 [13]) [µM]	IC50 (A549 [14]) [µM]	IC50 (A549 [15]) [µM]	IC50 [16] [µM]	IC50 [17] [µM]	IC50 [18] [µM]	IC50 [19] [µM]	IC50 [20] [µM]	IC50 [21] [µM]	IC50 [22] [µM]	IC50 [23] [µM]	IC50 [24] [µM]	further results
O=c1[nH]cc(F)c(=O)[nH]1 [FLUOROURACIL]	41.1	> 50	> 50	27.8	> 50	–	–	–	–	–	–	–	–	–	–	–	–	–	–	–	IC50 (HT-29 [6]): > 50 µM; IC50 (HT-29 [7]): 25 µM; IC50 (HT-29 [8]): 6.3 µM; IC50 (RKO [9]): 6.8 µM
N=C(N)SCc1ccc2c(c1)C(=O)c1ccccc1C2=O	20.4	20.2	10.7	10.3	28.9	9.4	8.5	6.3	9.7	8.7	7.6	29.8	22.9	31.2	7.6	7.4	6.8	4.1	9	7.9	IC50 (HT-29 [6]): 17 µM; IC50 (HT-29 [7]): 8.1 µM; IC50 (HT-29 [8]): 7.4 µM; IC50 (RKO [9]): 21 µM
N=C(N)SCc1c2ccccc2nc2ccccc12	–	> 50	> 50	45.1	–	> 50	> 50	> 50	> 50	> 50	> 50	> 50	> 50	> 50	> 50	> 50	> 50	> 50	> 50	46.3	–
COc1cc2oc(=O)cc(C[Se]C(=N)N)c2cc1OC	–	26.7	8.9	6.6	–	21	4.4	1.9	15.7	5.2	4.5	11.4	8.4	6.8	20.6	19.4	10	> 50	> 50	6.6	–
N=C(N)[Se]Cc1ccc2c(c1)C(=O)c1ccccc1C2=O	–	> 50	12.6	5.9	–	17.4	14.5	11.3	8.9	2.2	1.9	21.4	6.2	8.2	> 50	> 50	31.4	> 50	> 50	> 50	–
